Measurements gathered from unrelated publications.
Compare with care: the assays were run in different laboratories.
Target: Protein-tyrosine kinase 2-beta (PTK2B, Homo sapiens, UniProt Q14289)

With `Cn1cncc1[C@@](O)(COc1ccc(C#N)cc1-c1ccc(OC(F)(F)F)cc1)c1ccc(C#N)cc1` the remaining binding was 100% (cell-free assay, competition with immobilised ligand; 1 µM).
`O=c1[nH]c2ccccc2n1C1CCN(Cc2ccc(-c3[nH]c4cc5ncnc5cc4nc3-c3ccccc3)cc2)CC1` has a remaining activity of 105% (enzyme activity; 0.5 µM).
`N#CC1(c2ccccn2)CCN(Cc2cc(C(=O)O)c(=O)n3ccccc23)CC1` has a remaining binding of 100% (cell-free assay, competition with immobilised ligand; 1 µM).
For `Cn1cc(-c2cc(F)cc(N3CCn4c(cc5c4CCCC5)C3=O)c2CO)cc(Nc2ccc(N3CCN(C4COC4)CC3)cn2)c1=O`, the inhibition was 6% (enzyme activity, inhibitor; 0.1 µM).
`COc1ncccc1-c1cnn2ccc(N3CCN(C(=O)OC(C)C)CC3)nc12` has a remaining binding of 100% (binding, competition with immobilised ligand; 1 µM).
`Cc1nn(C)cc1-c1nc2c(N3CCN(Cc4ccc(Cl)cc4)CC3)c(Cl)cnc2[nH]1` gave a remaining binding of 100% (binding, competition with immobilised ligand; 1 µM).
The inhibition of `Cn1cc(-c2cccc(N3CCc4c(sc5c4CC(C)(C)C5)C3=O)c2CO)cc(Nc2ccncn2)c1=O` is reported as 2% (enzyme activity, inhibitor; 1 µM).
For `Nc1ncc(-c2nc(N3CCOCC3)nc(N3CCOCC3)n2)c(C(F)F)n1`, the remaining binding was 70% (binding, competition with immobilised ligand; 10 µM).
